Test results from ChEMBL document CHEMBL1649165, “Activity profile in vitro of micafungin against Spanish clinical isolates of common and emerging species of yeasts and molds” (2009).
In brackets after ≈: the same amount, converted by molar mass.

How the values were obtained:
Format in all cases: functional
[1] = test system: Cunninghamella bertholletiae; assay: Antimicrobial activity against Cunninghamella bertholletiae by broth microdilution method
Method in brief: (§1)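 Clinical mould isolates, tested by broth microdilution using the AFST-EUCAST reference method for filamentous fungi. For echinocandins, the endpoint was the minimum effective concentration: the lowest drug concentration giving aberrant hyphal growth, read with an inverted microscope.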

Fusarium solani = assay: Antimicrobial activity against Fusarium solani by broth microdilution method
Method in brief: (§2)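 Filamentous fungus clinical isolates tested by the AFST-EUCAST reference broth microdilution method for moulds. For echinocandins, the endpoint was the minimum effective concentration: the lowest drug concentration giving aberrant hyphal growth, read with an inverted microscope.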

Aspergillus ustus = assay: Antimicrobial activity against Aspergillus ustus by broth microdilution method; method in brief: as §1
Aspergillus = assay: Antimicrobial activity against Aspergillus spp. by broth microdilution method; method in brief: as §1
[2] = Antimicrobial activity against Hormographiella aspergillata by broth microdilution method; conditions: Coprinopsis cinerea; method in brief: as §2
Trichosporon ovoides = assay: Antimicrobial activity against Trichosporon ovoides by broth microdilution method
Method in brief: (§3)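 Nonfermentative yeast clinical isolates (Rhodotorula, Trichosporon) tested by broth microdilution. The EUCAST yeast recommendations were followed strictly, with one minor modification to improve growth. MIC was read as the endpoint.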

Torulaspora delbrueckii = assay: Antimicrobial activity against Candida coliculosa by broth microdilution method
Method in brief: (§4)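 Clinical isolates from human patients, tested by broth microdilution using the AFST-EUCAST reference procedure for fermentative yeasts. The MIC was read per that reference method.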

Exophiala jeanselmei = assay: Antimicrobial activity against Exophiala jeanselmei by broth microdilution method
Lichtheimia corymbifera = assay: Antimicrobial activity against Mycocladus corymbiferus by broth microdilution method; method in brief: as §2
Trichosporon inkin = assay: Antimicrobial activity against Trichosporon inkin by broth microdilution method; method in brief: as §3
Fusarium equiseti = assay: Antimicrobial activity against Fusarium equiseti by broth microdilution method; method in brief: as §1
[Candida] inconspicua = Antimicrobial activity against Candida inconspicua by broth microdilution method; conditions: Pichia inconspicua; method in brief: as §4
Clavispora lusitaniae = assay: Antimicrobial activity against Candida lusitaniae by broth microdilution method; method in brief: as §4
Candida parapsilosis = assay: Antimicrobial activity against Candida parapsilosis by broth microdilution method; conditions: Lodderomyces parapsilosis; method in brief: as §4
Geotrichum candidum = assay: Antimicrobial activity against Galactomyces geotrichum by broth microdilution method
Lomentospora prolificans = assay: Antimicrobial activity against Scedosporium prolificans by broth microdilution method; method in brief: as §2
Aspergillus fumigatus = assay: Antimicrobial activity against Aspergillus fumigatus by broth microdilution method; method in brief: as §1
Trichosporon asahii = assay: Antimicrobial activity against Trichosporon asahii by broth microdilution method; method in brief: as §3
Acremonium sp. = assay: Antimicrobial activity against Acremonium sp.by broth microdilution method; method in brief: as §1
Naganishia albida = assay: Antimicrobial activity against Cryptococcus albidus by broth microdilution method
Method in brief: (§5)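 Clinical isolates of nonfermentative yeasts, tested by broth microdilution following EUCAST recommendations. The only change from that method was a minor modification to improve growth.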

Paecilomyces variotii = assay: Antimicrobial activity against Paecilomyces variotii by broth microdilution method; method in brief: as §2
Debaryomyces hansenii = assay: Antimicrobial activity against Candida famata by broth microdilution method; method in brief: as §4
Aspergillus sclerotiorum = assay: Antimicrobial activity against Aspergillus sclerotiorum by broth microdilution method; method in brief: as §1
Neurospora sitophila = assay: Antimicrobial activity against Chrysonilia sitophila by broth microdilution method; method in brief: as §1
Trichosporon jirovecii = assay: Antimicrobial activity against Trichosporon jirovecii by broth microdilution method; conditions: Cutaneotrichosporon jirovecii; method in brief: as §3
Coprinellus domesticus = assay: Antimicrobial activity against Hormographiella verticillata by broth microdilution method; method in brief: as §2
Papiliotrema laurentii = assay: Antimicrobial activity against Cryptococcus laurentii by broth microdilution method; method in brief: as §5
Diutina rugosa = assay: Antimicrobial activity against Candida rugosa by broth microdilution method; method in brief: as §4
[3] = test system: Kazachstania pintolopesii; assay: Antimicrobial activity against Candida pintolopesii by broth microdilution method; conditions: Arxiozyma pintolopesii; method in brief: as §4
Scytalidium hyalinum = assay: Antimicrobial activity against Scytalidium hyalinum by broth microdilution method; conditions: Neoscytalidium hyalinum; method in brief: as §2
Pichia kudriavzevii = assay: Antimicrobial activity against Candida krusei by broth microdilution method; method in brief: as §4
Ustilago = assay: Antimicrobial activity against Ustilago spp by broth microdilution method
Rhizopus arrhizus = assay: Antimicrobial activity against Rhizopus oryzae by broth microdilution method; method in brief: as §2
[4] = test system: Meyerozyma guilliermondii; assay: Antimicrobial activity against Candida guilliermondii by broth microdilution method; method in brief: as §4
Magnusiomyces capitatus = assay: Antimicrobial activity against Dipodascus capitatus by broth microdilution method
Candida orthopsilosis = assay: Antimicrobial activity against Candida orthopsilosis by broth microdilution method; conditions: Lodderomyces orthopsilosis; method in brief: as §4
Fusarium reticulatum = assay: Antimicrobial activity against Fusarium reticulatum by broth microdilution method; method in brief: as §2
[5] = test system: Cladophialophora bantiana; assay: Antimicrobial activity against Cladophialophora bantiana by broth microdilution method; method in brief: as §1
Cladosporium = assay: Antimicrobial activity against Cladosporium spp. by broth microdilution method; method in brief: as §1
[6] = test system: Cryptococcus deneoformans; assay: Antimicrobial activity against Cryptococcus neoformans var. neoformans by broth microdilution method; method in brief: as §5

## CCC(C)n1ncn(-c2ccc(N3CCN(c4ccc(OCC5COC(Cn6cncn6)(c6ccc(Cl)cc6Cl)O5)cc4)CC3)cc2)c1=O (stereo not given) [ITRACONAZOLE]
[1]
  MIC50: > 8 µg/mL
  MIC90: > 8 µg/mL
Fusarium solani
  MIC50: > 8 µg/mL
  MIC90: > 8 µg/mL
Aspergillus ustus
  MIC50: 0.5 µg/mL (≈ 0.709 µM)
  MIC90: > 8 µg/mL
Aspergillus
  MIC50: 0.5 µg/mL (≈ 0.709 µM)
  MIC90: > 8 µg/mL
[2]
  MIC50: > 8 µg/mL
  MIC90: > 8 µg/mL
Trichosporon ovoides
  MIC50: 0.5 µg/mL (≈ 0.709 µM)
  MIC90: > 8 µg/mL
Torulaspora delbrueckii
  MIC50: 0.12 µg/mL (≈ 0.17 µM)
  MIC90: > 8 µg/mL
Exophiala jeanselmei
  MIC50: 0.12 µg/mL (≈ 0.17 µM)
  MIC90: > 8 µg/mL
Lichtheimia corymbifera
  MIC50: 1 µg/mL (≈ 1.42 µM)
  MIC90: > 8 µg/mL
Trichosporon inkin
  MIC50: 0.12 µg/mL (≈ 0.17 µM)
  MIC90: 0.25 µg/mL (≈ 0.354 µM)
Fusarium equiseti
  MIC50: > 8 µg/mL
  MIC90: > 8 µg/mL
[Candida] inconspicua
  MIC50: 0.12 µg/mL (≈ 0.17 µM)
  MIC90: > 8 µg/mL
Clavispora lusitaniae
  MIC50: 0.02 µg/mL (≈ 0.0283 µM)
  MIC90: 0.03 µg/mL (≈ 0.0425 µM)
Candida parapsilosis
  MIC50: 0.02 µg/mL (≈ 0.0283 µM)
  MIC90: 0.03 µg/mL (≈ 0.0425 µM)
Geotrichum candidum
  MIC50: 0.5 µg/mL (≈ 0.709 µM)
  MIC90: 2 µg/mL (≈ 2.83 µM)
Lomentospora prolificans
  MIC50: > 8 µg/mL
  MIC90: > 8 µg/mL
Aspergillus fumigatus
  MIC50: 0.25 µg/mL (≈ 0.354 µM)
  MIC90: 0.5 µg/mL (≈ 0.709 µM)
Trichosporon asahii
  MIC50: 0.5 µg/mL (≈ 0.709 µM)
  MIC90: > 8 µg/mL
Acremonium sp.
  MIC50: > 8 µg/mL
  MIC90: > 8 µg/mL
Naganishia albida
  MIC50: 0.5 µg/mL (≈ 0.709 µM)
  MIC90: > 8 µg/mL
Paecilomyces variotii
  MIC50: 0.06 µg/mL (≈ 0.085 µM)
  MIC90: 0.25 µg/mL (≈ 0.354 µM)
Debaryomyces hansenii
  MIC50: 0.12 µg/mL (≈ 0.17 µM)
  MIC90: > 8 µg/mL
Aspergillus sclerotiorum
  MIC50: 0.5 µg/mL (≈ 0.709 µM)
  MIC90: > 8 µg/mL
Neurospora sitophila
  MIC50: > 8 µg/mL
  MIC90: > 8 µg/mL
Trichosporon jirovecii
  MIC50: 0.5 µg/mL (≈ 0.709 µM)
  MIC90: > 8 µg/mL
Coprinellus domesticus
  MIC50: > 8 µg/mL
  MIC90: > 8 µg/mL
Papiliotrema laurentii
  MIC50: 0.5 µg/mL (≈ 0.709 µM)
  MIC90: > 8 µg/mL
Diutina rugosa
  MIC50: 0.12 µg/mL (≈ 0.17 µM)
  MIC90: > 8 µg/mL
[3]
  MIC50: 0.12 µg/mL (≈ 0.17 µM)
  MIC90: > 8 µg/mL
Scytalidium hyalinum
  MIC50: 0.12 µg/mL (≈ 0.17 µM)
  MIC90: > 8 µg/mL
Pichia kudriavzevii
  MIC50: 0.25 µg/mL (≈ 0.354 µM)
  MIC90: 0.25 µg/mL (≈ 0.354 µM)
Ustilago
  MIC50: 0.5 µg/mL (≈ 0.709 µM)
  MIC90: > 8 µg/mL
Rhizopus arrhizus
  MIC50: 4 µg/mL (≈ 5.67 µM)
  MIC90: > 8 µg/mL
[4]
  MIC50: 0.25 µg/mL (≈ 0.354 µM)
  MIC90: > 8 µg/mL
Magnusiomyces capitatus
  MIC50: 0.25 µg/mL (≈ 0.354 µM)
  MIC90: 0.5 µg/mL (≈ 0.709 µM)
Candida orthopsilosis
  MIC50: 0.12 µg/mL (≈ 0.17 µM)
  MIC90: > 8 µg/mL
Fusarium reticulatum
  MIC50: > 8 µg/mL
  MIC90: > 8 µg/mL
[5]
  MIC50: 0.12 µg/mL (≈ 0.17 µM)
  MIC90: > 8 µg/mL
Cladosporium
  MIC50: 0.12 µg/mL (≈ 0.17 µM)
  MIC90: > 8 µg/mL
[6]
  MIC50: 0.12 µg/mL (≈ 0.17 µM)
  MIC90: 0.5 µg/mL (≈ 0.709 µM)
